Assay [1] can be described thus: Antitumor promotor activity against mouse C3H10T1/2 cells assessed as inhibition of TPA-enhanced [3H]choline chloride incorporation in to phospholipids at 50 ug/ml after 1 hr. Type of assay: functional. Particulars: C3H 10T1/2.
Assay [2] is described as follows: Antitumor promotor activity against mouse C3H10T1/2 cells assessed as inhibition of TPA-enhanced [3H]choline chloride incorporation in to phospholipids at 2 ug/ml after 1 hr. Particulars: C3H 10T1/2. Type of assay: functional.
Assay [3] is described as follows: Antitumor promotor activity against mouse C3H10T1/2 cells assessed as inhibition of TPA-enhanced [3H]choline chloride incorporation in to phospholipids at 10 ug/ml after 1 hr. Type of assay: functional. Particulars: C3H 10T1/2.
The test system of a further assay is KB. Kind of assay: Cytotoxicity against human KB cells. Type of assay: functional.
Another assay relates to HEp-2. As to the kind of experiment: Cytotoxicity against human Hep2 cells. The class given is functional, cell-based.
Assay [4] is described as follows: Antitumor promotor activity against mouse C3H10T1/2 cells assessed as inhibition of TPA-enhanced [3H]choline chloride incorporation in to phospholipids after 1 hr. The class given is functional. Particulars: C3H 10T1/2, read-out: ID50 (the source's name). The method, boiled down:
(§1)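 Mouse C3H10T1/2 fibroblasts were exposed to test agent for 1 h. Then [methyl-3H]choline chloride (9.25 kBq/culture) was added together with TPA (50 nM), and incubation continued for 4 h. Radioactivity in the phospholipid fraction was measured, and inhibition of the TPA-enhanced incorporation was expressed as %. Test concentrations were 50, 10, 2 or 1.5 µg/ml. Values are means of duplicate experiments.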

The next assay has as its system L5178Y. As to the kind of experiment: Cytotoxicity against mouse L5178Y cells. The class given is functional, cell-based.
For another assay, the system named is C3H 10T1/2. As to the kind of experiment: Antitumor promotor activity against mouse C3H10T1/2 cells assessed as inhibition of TPA-enhanced [3H]choline chloride incorporation in to phospholipids at 1.5 ug/ml after 1 hr. The class given is functional, cell-based. The method, boiled down:
as §1

For the next assay, the system named is PC-13. Kind of assay: Cytotoxicity against human PC13 cells. The class given is functional, cell-based.
The next assay relates to P388. As to the kind of experiment: Cytotoxicity against mouse P388 cells. Type of assay: functional, cell-based.
For another assay, the system named is B16. Kind of assay: Cytotoxicity against mouse B16 cells. The class given is functional, cell-based.

The text below walks through data of ChEMBL document CHEMBL1158993, “Inhibition of tumor-promoter-enhanced 3H-choline incorporation into cellular phospholipids by phloroglucinol derivatives from Mallotus japonicus” (1991).

The structures appear in SMILES notation. Values after ≈ are worked out from the molar mass of the structure shown. Active and inactive are the calls of the source. The rule behind the calls is not given here.

Usually inhibition stands for the percentage by which the read-out fell short of the control.

As to `COc1c(C)c(O)c(C(C)=O)c(O)c1Cc1c(O)c2c(c(C(C)=O)c1O)OC(C)(C)C(O)C2` (stereo unspecified) [MALLOTOCHROMANOL], the inhibition at 50 µg/mL in assay [1] is 100%. Besides, in [2], the inhibition at 2 µg/mL amounted to 2.9%. In addition, the inhibition at 10 µg/mL in assay [3] was 29.2%.
For `C=C(C)C(O)Cc1c(O)c(Cc2c(O)c(C(C)=O)c(O)c(C)c2OC)c(O)c(C(=O)CCC)c1O` (stereo unspecified) [MALLOTOLERIN], in assay [1], the inhibition at 50 µg/mL amounted to 100%. Also, in the assay on KB, the outcome was Active. Further, the inhibition at 2 µg/mL in assay [2] worked out at 78.8%. The inhibition at 10 µg/mL in [3] was 100%.
With `COc1c(C)c(O)c(C(C)=O)c(O)c1Cc1c(O)c(C(C)=O)c(O)c2c1OC(C)(C)C=C2` [ISOMALLOTOCHROMENE], the inhibition at 50 µg/mL in [1] came to 100%. Moreover, the outcome with KB was Active. The inhibition at 2 µg/mL in assay [2] came out at 97.9%. For the same compound, the inhibition at 10 µg/mL in [3] stood at 100%.
`COc1c(C)c(O)c(C(C)=O)c(O)c1Cc1c(O)c2c(c(C(C)=O)c1O)OC(C)(C)CC2` [MALLOTOCHROMAN]: the inhibition at 50 µg/mL in assay [1] came out at 74.3%. Besides, in assay [2], the inhibition at 2 µg/mL amounted to 9.3%. The inhibition at 10 µg/mL in [3] worked out at 68.7%.
`COc1c(C)c(O)c(C(C)=O)c(O)c1Cc1c(O)c2c(c(C(C)=O)c1O)OC(C)(C)C=C2` [MALLOTOCHROMENE]: the inhibition at 50 µg/mL in assay [1] is 100%. In addition, the outcome in the assay on KB was Active. Further, the inhibition at 10 µg/mL in [3] amounted to 66.7%.
On to `COc1c(C)c(O)c(C(C)=O)c(O)c1Cc1c(O)c(C(C)=O)c(O)c2c1OC(C)(C)C(O)C2` (stereo unspecified) [ISOMALLOTOCHROMANOL], for which the inhibition at 50 µg/mL in assay [1] stood at 100%. Also, in assay [2], the inhibition at 2 µg/mL was 0%. Further, in assay [3], the inhibition at 10 µg/mL came to 95.5%.
With `COc1c(C)c(O)c(C(C)=O)c(O)c1Cc1c(O)c(CC=C(C)C)c(O)c(C(C)=O)c1O` [MALLOTOJAPONIN], in assay [1], the inhibition at 50 µg/mL amounted to 100%. Also, the outcome in the assay on HEp-2, in the assay on L5178Y, in the assay with C3H 10T1/2, in the assay with PC-13, in the assay with P388 and in the assay on B16 was Active. Moreover, in [4], the IC50 is 1 µg/mL. Besides, in the assay on KB (read-out: ED50 (the source's name)), the EC50 stood at 0.58 µg/mL (≈ 1.3 µM). Further, the inhibition at 2 µg/mL in assay [2] turned out to be 85.8%. Moreover, the inhibition at 10 µg/mL in assay [3] amounted to 100%.
